Results on eight molecules are retold here after ChEMBL document CHEMBL4152260, “Design, synthesis and biological evaluation of novel quinazoline-2,4-diones conjugated with different amino acids as potential chitin synthase inhibitors” (Eur J Med Chem, 2018).

SMILES strings stand for the structures. Converted amounts (≈) assume the structure as drawn.

One experiment has as its system Saccharomyces cerevisiae. Put plainly: Inhibition of yeast chitin synthase at 300 ug/ml using UDP-GlcNAc as substrate measured after 1 hr relative to control. In a few lines: (§1)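 Membrane CHS from S. cerevisiae CGMCC2.145 (YPAD, 30 °C, 48 h; sonication; 55000 g pellet in Tris/33% glycerol). Wells coated with WGA and blocked with BSA. Reaction in pH 6.8 Tris-maleate with 40 mM GlcNAc, 2 mM UDP-GlcNAc, 37 °C, 1 h. Product detected with WGA-HRP and TMB/H2O2, A450. Test solutions 300–18.75 μg/mL. Inhibition = (B0−Bn)/(B0−OD0); IC50 from log c plot.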

Experiment [1] deals with Cryptococcus neoformans. Put plainly: Antifungal activity against Cryptococcus neoformans ATCC 32719 measured after 24 hrs. As to conditions: ATCC 32719, 24 h. It counts as functional.
Experiment [2] has as its system Candida albicans. Kind of experiment: Antifungal activity against Candida albicans ATCC 76615 measured after 24 hrs. As to conditions: ATCC 76615, 24 h. Type of experiment: functional.
For experiment [3], the system named is Aspergillus fumigatus. Kind of experiment: Antifungal activity against Aspergillus fumigatus GIMCC 3.19 measured after 24 hrs. Type of experiment: functional. To be noted: GIMCC 3.19, 24 h.
The test system of experiment [4] is Aspergillus flavus. Kind of experiment: Antifungal activity against Aspergillus flavus ATCC 16870 measured after 24 hrs. As to conditions: ATCC 16870, 24 h. It counts as functional.
Experiment [5] relates to Aspergillus flavus. Kind of experiment: Synergistic antifungal activity against Aspergillus flavus ATCC 16870 assessed as fluconazole MIC mesured after 48 hrs by two-dimensional broth microdilution checkboard method. Type of experiment: functional. As to conditions: ATCC 16870, 48 h. An outline of the steps:
(§2)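 Two-dimensional broth microdilution checkerboard combining test agent with fluconazole per CLSI M27-A3, 35 °C for 48 h, duplicate runs. Combination MICs read. FIC index = MIC_A(comb)/MIC_A(alone) + MIC_B(comb)/MIC_B(alone). Interaction classed synergistic ≤0.5, indifferent >0.5–4, antagonistic >4.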

Experiment [6] can be described thus: Inhibition of yeast chitin synthase using UDP-GlcNAc as substrate measured after 1 hr. Set-up: species or system Saccharomyces cerevisiae. An outline of the steps: as §1
Experiment [7] relates to Cryptococcus neoformans. Kind of experiment: Synergistic antifungal activity against Cryptococcus neoformans ATCC 32719 measured after 48 hrs in presence of fluconazole by two-dimensional broth microdilution checkboard method. As to conditions: ATCC 32719, 48 h. Type of experiment: functional. In a few lines:
as §2

Experiment [8] has as its system Cryptococcus neoformans. Put plainly: Synergistic antifungal activity against Cryptococcus neoformans ATCC 32719 assessed as FIC index measured after 48 hrs in presence of fluconazole by two-dimensional broth microdilution checkboard method. It counts as functional. An outline of the steps:
as §2

The test system of experiment [9] is Aspergillus fumigatus. Put plainly: Synergistic antifungal activity against Aspergillus fumigatus GIMCC 3.19 assessed as fluconazole MIC mesured after 48 hrs by two-dimensional broth microdilution checkboard method. It counts as functional. To be noted: GIMCC 3.19, 48 h. In a few lines: as §2
A general note: In broth dilution the organism is exposed to a series of concentrations in liquid medium.

Experiment [10] deals with Aspergillus fumigatus. Put plainly: Synergistic antifungal activity against Aspergillus fumigatus GIMCC 3.19 measured after 48 hrs in presence of fluconazole by two-dimensional broth microdilution checkboard method. It counts as functional. To be noted: GIMCC 3.19, 48 h. In a few lines: as §2
In experiment [11] the test system is Aspergillus flavus. Put plainly: Antifungal activity against Aspergillus flavus ATCC 16870 measured after 48 hrs by two-dimensional broth microdilution checkboard method. Type of experiment: functional. As to conditions: ATCC 16870, 48 h. In a few lines: (§3)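 MICs of each agent alone re-determined in the checkerboard run. Two-dimensional broth microdilution per CLSI M27-A3, 35 °C for 48 h, each test performed twice (duplicate).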

For experiment [12], the system named is Cryptococcus neoformans. Put plainly: Synergistic antifungal activity against Cryptococcus neoformans ATCC 32719 assessed as fluconazole MIC mesured after 48 hrs by two-dimensional broth microdilution checkboard method. It counts as functional. To be noted: ATCC 32719, 48 h. An outline of the steps: as §2
Experiment [13] concerns Aspergillus flavus. Kind of experiment: Synergistic antifungal activity against Aspergillus flavus ATCC 16870 measured after 48 hrs in presence of fluconazole by two-dimensional broth microdilution checkboard method. As to conditions: ATCC 16870, 48 h. It counts as functional. In a few lines: as §2
Experiment [14] relates to Aspergillus fumigatus. Put plainly: Synergistic antifungal activity against Aspergillus fumigatus GIMCC 3.19 assessed as FIC index measured after 48 hrs in presence of fluconazole by two-dimensional broth microdilution checkboard method. It counts as functional. An outline of the steps:
as §2

Experiment [15] has as its system Candida albicans. Put plainly: Synergistic antifungal activity against Candida albicans ATCC 76615 assessed as FIC index measured after 48 hrs in presence of fluconazole by two-dimensional broth microdilution checkboard method. It counts as functional. An outline of the steps: as §2
Experiment [16] has as its system Candida albicans. Put plainly: Antifungal activity against Candida albicans ATCC 76615 measured after 48 hrs by two-dimensional broth microdilution checkboard method. It counts as functional. To be noted: ATCC 76615, 48 h. An outline of the steps:
as §3

Experiment [17] deals with Cryptococcus neoformans. Kind of experiment: Antifungal activity against Cryptococcus neoformans ATCC 32719 measured after 48 hrs by two-dimensional broth microdilution checkboard method. Type of experiment: functional. As to conditions: ATCC 32719, 48 h. An outline of the steps:
as §3

The subject of experiment [18] is Candida albicans. Kind of experiment: Synergistic antifungal activity against Candida albicans ATCC 76615 assessed as fluconazole MIC mesured after 48 hrs by two-dimensional broth microdilution checkboard method. It counts as functional. To be noted: ATCC 76615, 48 h. An outline of the steps: as §2
Experiment [19] has as its system Aspergillus fumigatus. Put plainly: Antifungal activity against Aspergillus fumigatus GIMCC 3.19 measured after 48 hrs by two-dimensional broth microdilution checkboard method. Type of experiment: functional. To be noted: GIMCC 3.19, 48 h. In a few lines:
as §3

Experiment [20] concerns Aspergillus flavus. Kind of experiment: Synergistic antifungal activity against Aspergillus flavus ATCC 16870 assessed as FIC index measured after 48 hrs in presence of fluconazole by two-dimensional broth microdilution checkboard method. It counts as functional. An outline of the steps: as §2
For experiment [21], the system named is Candida albicans. Kind of experiment: Synergistic antifungal activity against Candida albicans ATCC 76615 measured after 48 hrs in presence of fluconazole by two-dimensional broth microdilution checkboard method. It counts as functional. As to conditions: ATCC 76615, 48 h. In a few lines:
as §2

For orientation: inhibition means the change of the read-out against control, counted positive when it falls. Low readings indicate little suppression, high ones strong suppression. In general, MIC refers to the smallest concentration in the dilution series that meets the test's criterion for growth inhibition. In the experiment on Saccharomyces cerevisiae, `Cn1c(=O)n(CC(=O)N[C@@H](Cc2c[nH]c3ccccc23)C(=O)O)c(=O)c2ccccc21` returned an inhibition of 43.8%. Also, the MIC against Cryptococcus neoformans [1] is 600 µM (≈ 252 µg/mL); in the experiment with Candida albicans [2], above 1210 µM; against Aspergillus fumigatus [3], above 1210 µM; in the experiment on Aspergillus flavus [4], 600 µM (≈ 252 µg/mL).

One may read the IC50 as the concentration at which inhibition is half-maximal. Low values mean inhibition by little substance, high ones a need for much substance. In the case of `Cn1c(=O)n(CC(=O)N2CCC[C@H]2C(=O)O)c(=O)c2ccccc21`, the minimal inhibitory concentration (MIC) was determined as 7 µM in the experiment on Aspergillus flavus [5]; 386 µM in the experiment on Cryptococcus neoformans [7]; 13 µM in the experiment with Aspergillus fumigatus [9]; 1540 µM with Aspergillus fumigatus [10]; 770 µM (≈ 255 µg/mL) against Cryptococcus neoformans [1]; 773 µM (≈ 256 µg/mL) against Aspergillus flavus [11]. Besides, the MIC was 104 µM with Cryptococcus neoformans [12]; 193 µM in the experiment on Aspergillus flavus [13]; above 1540 µM with Candida albicans [2]; 770 µM (≈ 255 µg/mL) in the experiment on Aspergillus fumigatus [3]; 773 µM (≈ 256 µg/mL) in the experiment with Candida albicans [16]; 773 µM (≈ 256 µg/mL) with Cryptococcus neoformans [17]. Moreover, the MIC was 13 µM in the experiment with Candida albicans [18], 1540 µM (≈ 512 µg/mL) in the experiment with Aspergillus fumigatus [19], 1540 µM (≈ 510 µg/mL) with Aspergillus flavus [4] and 386 µM with Candida albicans [21]. In [6], this molecule had an IC50 of 180 µM. In the experiment on Saccharomyces cerevisiae, this molecule had an inhibition of 75.5%. Moreover, the “fractional inhibitory concentration index (FICI)” value with Cryptococcus neoformans [8] came to 1.5; in the experiment with Aspergillus fumigatus [14], 1.0625; with Candida albicans [15], 0.625; in the experiment on Aspergillus flavus [20] it was 0.3125.

With `CC(C)[C@H](NC(=O)Cn1c(=O)c2ccccc2n(C)c1=O)C(=O)O`, the inhibition in the experiment with Saccharomyces cerevisiae was found to be 18.5%. In addition, the MIC was 760 µM (≈ 253 µg/mL) against Cryptococcus neoformans [1], above 1530 µM against Candida albicans [2], 760 µM (≈ 253 µg/mL) in the experiment with Aspergillus fumigatus [3] and above 1530 µM in the experiment with Aspergillus flavus [4].

As for `OC(Cn1cncn1)(Cn1cncn1)c1ccc(F)cc1F` [FLUCONAZOLE], the MIC was 100 µM (≈ 30.6 µg/mL) with Cryptococcus neoformans [1]; 104 µM (≈ 31.9 µg/mL) in the experiment on Aspergillus flavus [11]; 200 µM (≈ 61.3 µg/mL) against Candida albicans [2]; 50 µM (≈ 15.3 µg/mL) against Aspergillus fumigatus [3]; 104 µM (≈ 31.9 µg/mL) in the experiment on Candida albicans [16]; 104 µM (≈ 31.9 µg/mL) with Cryptococcus neoformans [17]. The MIC turned out to be 209 µM (≈ 64 µg/mL) against Aspergillus fumigatus [19] and 100 µM (≈ 30.6 µg/mL) in the experiment with Aspergillus flavus [4].

Take `Cn1c(=O)n(CC(=O)NCCC(=O)O)c(=O)c2ccccc21`: the inhibition in the experiment with Saccharomyces cerevisiae is 47.5%. Further, the minimum inhibitory concentration (MIC) in the experiment with Cryptococcus neoformans [1] stood at 830 µM (≈ 253 µg/mL); against Candida albicans [2] it was 1670 µM (≈ 510 µg/mL); against Aspergillus fumigatus [3], 830 µM (≈ 253 µg/mL); in the experiment on Aspergillus flavus [4], 1670 µM (≈ 510 µg/mL).

As for `C[C@@H](NC(=O)Cn1c(=O)c2ccccc2n(C)c1=O)C(=O)O`, the inhibition in the experiment with Saccharomyces cerevisiae came to 47.8%. Also, the MIC came to 830 µM (≈ 253 µg/mL) with Cryptococcus neoformans [1], 1670 µM (≈ 510 µg/mL) against Candida albicans [2], 830 µM (≈ 253 µg/mL) with Aspergillus fumigatus [3] and 830 µM (≈ 253 µg/mL) against Aspergillus flavus [4].

For `CSCC[C@H](NC(=O)Cn1c(=O)c2ccccc2n(C)c1=O)C(=O)O`, the inhibition with Saccharomyces cerevisiae stood at 43.1%. Also, the MIC in the experiment with Cryptococcus neoformans [1] is 700 µM (≈ 256 µg/mL); with Candida albicans [2] it was above 1400 µM; in the experiment with Aspergillus fumigatus [3], 1400 µM (≈ 512 µg/mL); against Aspergillus flavus [4], above 1400 µM.

On to `Cn1c(=O)n(CC(=O)N[C@@H](Cc2ccccc2)C(=O)O)c(=O)c2ccccc21`, for which, in the experiment on Saccharomyces cerevisiae, the inhibition is 50.5%. For the same molecule, the MIC with Cryptococcus neoformans [1], against Candida albicans [2], in the experiment with Aspergillus fumigatus [3] and in the experiment with Aspergillus flavus [4] was above 1340 µM in each case.
